# Data published in ChEMBL document CHEMBL4038327, “Inhibitory Kappa B Kinase α (IKKα) Inhibitors That Recapitulate Their Selectivity in Cells against Isoform-Related Biomarkers” (J Med Chem, 2017).
# pKi: −log10 of the molar value.
# Experiments:
# [1] = target: T1, Inhibitor of nuclear factor kappa-B kinase subunit alpha (Homo sapiens, UniProt O15111); experiment: Inhibition of recombinant human N-terminal GST-tagged IKKalpha (1 to 745 residues) expressed in baculovirus expression system using biotinylated IkBalpha as substrate after 60 mins by DELFIA
# T1 sequence (O15111 whole entry): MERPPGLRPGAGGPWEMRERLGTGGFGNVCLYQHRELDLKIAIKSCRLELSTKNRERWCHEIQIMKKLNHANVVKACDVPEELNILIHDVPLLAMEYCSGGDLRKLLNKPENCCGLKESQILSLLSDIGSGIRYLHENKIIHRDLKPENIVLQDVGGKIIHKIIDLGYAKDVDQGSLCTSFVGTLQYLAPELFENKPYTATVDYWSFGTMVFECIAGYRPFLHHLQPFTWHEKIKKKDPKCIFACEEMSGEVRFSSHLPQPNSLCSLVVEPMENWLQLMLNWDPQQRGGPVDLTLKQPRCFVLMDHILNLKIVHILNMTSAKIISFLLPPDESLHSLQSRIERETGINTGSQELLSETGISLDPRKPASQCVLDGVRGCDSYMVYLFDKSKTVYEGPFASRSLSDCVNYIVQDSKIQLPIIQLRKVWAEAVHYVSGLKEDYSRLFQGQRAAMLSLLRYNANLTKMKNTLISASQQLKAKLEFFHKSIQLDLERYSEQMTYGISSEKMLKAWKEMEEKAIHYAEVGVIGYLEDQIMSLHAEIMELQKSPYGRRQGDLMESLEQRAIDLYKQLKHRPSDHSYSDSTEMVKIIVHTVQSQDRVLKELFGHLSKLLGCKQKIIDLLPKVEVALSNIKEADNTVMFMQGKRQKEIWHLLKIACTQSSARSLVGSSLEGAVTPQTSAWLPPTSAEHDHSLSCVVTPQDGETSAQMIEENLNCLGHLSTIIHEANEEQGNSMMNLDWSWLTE
# [2] = target: T2, Inhibitor of nuclear factor kappa-B kinase subunit beta (Homo sapiens, UniProt O14920); experiment: Inhibition of recombinant full length human IKKbeta expressed in baculovirus infected sf9 insect cells using biotinylated IkBalpha as substrate after 60 mins by DELFIA
# T2 sequence (O14920 whole entry): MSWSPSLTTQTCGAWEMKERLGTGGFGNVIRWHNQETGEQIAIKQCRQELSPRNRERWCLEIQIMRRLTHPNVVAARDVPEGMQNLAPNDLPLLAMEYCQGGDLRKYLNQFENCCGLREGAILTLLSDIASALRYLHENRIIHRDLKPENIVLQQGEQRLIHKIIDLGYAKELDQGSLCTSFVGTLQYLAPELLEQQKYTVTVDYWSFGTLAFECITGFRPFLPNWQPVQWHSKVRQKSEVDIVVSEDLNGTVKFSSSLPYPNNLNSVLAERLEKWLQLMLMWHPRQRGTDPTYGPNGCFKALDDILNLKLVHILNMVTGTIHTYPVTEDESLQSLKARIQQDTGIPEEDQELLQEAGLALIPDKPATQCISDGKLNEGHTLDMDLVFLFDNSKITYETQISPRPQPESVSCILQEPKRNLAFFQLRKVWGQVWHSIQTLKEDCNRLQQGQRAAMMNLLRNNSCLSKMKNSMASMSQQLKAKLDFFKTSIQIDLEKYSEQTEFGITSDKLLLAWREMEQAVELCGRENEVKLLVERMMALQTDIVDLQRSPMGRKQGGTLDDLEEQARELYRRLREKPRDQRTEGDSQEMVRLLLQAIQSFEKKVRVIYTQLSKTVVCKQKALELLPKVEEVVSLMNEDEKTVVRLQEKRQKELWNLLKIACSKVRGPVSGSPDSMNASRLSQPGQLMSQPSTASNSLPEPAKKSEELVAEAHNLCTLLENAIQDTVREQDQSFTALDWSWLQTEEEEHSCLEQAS
# In short: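 Recombinant IKKβ (37 nM) was incubated with biotinylated IκB-α (Ser32) peptide (0.375 μM) and 40 μM ATP in Tris-HCl pH 7.5 with MgCl2, EDTA, DTT and BSA for 60 min at 30 °C. The reaction was quenched with EDTA and captured on streptavidin. Detection used anti-phospho-IκBα (Ser32/36) mAb plus Eu-anti-mouse IgG, read by time-resolved fluorescence (340/615 nm). Apparent Ki was obtained via Cheng–Prusoff, n=3.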
# [3] = target: T3, Serine/threonine-protein kinase D1 (Homo sapiens) (UniProt Q15139); experiment: Inhibition of N-terminal His6 tagged recombinant human full length PKCmu expressed in Sf21 cells at 10 uM relative to control
# T3 sequence (whole entry): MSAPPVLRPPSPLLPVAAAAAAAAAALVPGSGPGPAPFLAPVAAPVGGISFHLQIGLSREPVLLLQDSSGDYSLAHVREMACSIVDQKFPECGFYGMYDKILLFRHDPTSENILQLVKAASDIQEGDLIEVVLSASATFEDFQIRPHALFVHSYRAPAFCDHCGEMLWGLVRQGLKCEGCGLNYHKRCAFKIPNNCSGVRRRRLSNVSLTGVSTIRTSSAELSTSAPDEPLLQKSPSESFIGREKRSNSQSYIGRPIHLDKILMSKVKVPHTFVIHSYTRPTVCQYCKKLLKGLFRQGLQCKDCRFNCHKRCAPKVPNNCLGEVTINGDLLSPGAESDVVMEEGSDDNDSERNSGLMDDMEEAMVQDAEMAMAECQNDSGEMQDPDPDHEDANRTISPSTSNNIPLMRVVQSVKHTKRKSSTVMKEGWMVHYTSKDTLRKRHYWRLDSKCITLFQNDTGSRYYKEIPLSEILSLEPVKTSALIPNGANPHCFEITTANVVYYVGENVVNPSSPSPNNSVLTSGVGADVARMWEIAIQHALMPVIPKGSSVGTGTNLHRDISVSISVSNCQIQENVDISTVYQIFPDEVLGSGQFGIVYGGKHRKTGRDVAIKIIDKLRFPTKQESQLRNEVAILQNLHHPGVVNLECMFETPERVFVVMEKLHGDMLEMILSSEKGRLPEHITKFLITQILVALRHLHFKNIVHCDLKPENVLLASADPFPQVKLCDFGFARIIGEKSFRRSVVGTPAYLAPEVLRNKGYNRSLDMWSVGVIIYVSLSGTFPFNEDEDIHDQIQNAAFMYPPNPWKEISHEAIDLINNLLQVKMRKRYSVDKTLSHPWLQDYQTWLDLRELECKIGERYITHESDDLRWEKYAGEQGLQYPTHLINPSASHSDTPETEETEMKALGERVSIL
# In short: (§1)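 Outsourced commercial kinase panel run at a single concentration, with duplicate assay points.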
# [4] = target: Dual specificity mitogen-activated protein kinase kinase 1 (Homo sapiens) (UniProt Q02750); experiment: Inhibition of N-terminal GST tagged/C-terminal His6-tagged recombinant full length human Mek1 expressed in Escherichia coli cells at 10 uM relative to control; in short: as §1
# Dual specificity mitogen-activated protein kinase kinase 1 (Homo sapiens), sequence (Q02750 whole entry): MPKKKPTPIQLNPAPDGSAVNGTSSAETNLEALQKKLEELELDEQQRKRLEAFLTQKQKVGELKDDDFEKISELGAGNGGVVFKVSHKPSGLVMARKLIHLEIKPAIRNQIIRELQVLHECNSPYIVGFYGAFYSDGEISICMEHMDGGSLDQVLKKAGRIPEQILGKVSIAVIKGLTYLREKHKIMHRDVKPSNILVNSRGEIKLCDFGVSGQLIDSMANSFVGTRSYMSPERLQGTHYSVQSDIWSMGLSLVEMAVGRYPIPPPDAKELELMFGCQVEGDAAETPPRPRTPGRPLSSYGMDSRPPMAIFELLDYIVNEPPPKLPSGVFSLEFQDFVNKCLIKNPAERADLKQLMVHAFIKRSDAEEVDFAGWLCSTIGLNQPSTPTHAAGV
structure (smiles),measurement,setting,value
N#Cc1c[nH]c2nc(N)nc(-c3ccc(S(N)(=O)=O)cc3)c12,pKi,[1],7.10
same,pKi,[2],6.00
same,inhibition,[3],> 80%
same,inhibition,[4],> 80%
